Data from ChEMBL document CHEMBL1147741, “Chroman/catechol hybrids: synthesis and evaluation of their activity against oxidative stress induced cellular damage” (J Med Chem, 2006).

Columns and labels:
[1] = tested on: Radical scavenging activity; test: Antioxidant potency assessed chemically; format: functional
Method in brief: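 TEAC determined by the Rice-Evans and Miller method, using 0.3 mM trolox solution with data normalized to 1.0 mM trolox.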

[2] = tested on: Jurkat; test: Activity against hydrogen peroxide induced DNA damage in Jurkat T cells; format: functional, cell-based, Homo sapiens
Method in brief: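 Jurkat T cells (1.5 × 10⁵ per well, RPMI 1640 with 10% FCS) were preincubated 1 h at 37 °C, given compound 30 min before glucose oxidase (60 ng, about 11.8 µM H₂O₂/min), and exposed 10 min. Alkaline comet assay followed: lysis, unwinding at pH >13 for 40 min, electrophoresis at 1 V/cm for 30 min, Hoechst 33342 staining, visual scoring of 100 nucleoids. IC50 is the concentration halving strand breakage.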

[3] = tested on: HT-22; test: Inhibition of glutamate-induced oxytosis of mouse hippocampal HT22 cells; format: functional, cell-based
Method in brief: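 HT22 cells were plated at 4000 per well in phenol-red-free DMEM-HEPES with dextran-charcoal-treated FBS for 24 h. Serial compound dilutions were added with or without 5 mM glutamate for 24 h at 37 °C, and viability was read by MTT formazan conversion. EC50 is the concentration giving glutamate-exposed viability 50% of non-exposed cells; 3-7 independent experiments, mean ± SEM.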

[4] = Homo sapiens, Jurkat, read-out: IC50

| SMILES | Activity [1] [µM] | IC50 [2, 4] [µM] | EC50 [3] [µM] | IC50 ([2]; jurkat) |
| --- | --- | --- | --- | --- |
| COc1c(C)c(C)c2c(c1CNC(=O)/C=C/c1ccc(O)c(O)c1)CCC(C)(C)O2 | 3.8 | 1 | 2.15 | – |
| Cc1c(C)c2c(c3c1OC(c1ccc(O)c(O)c1)C3)CCC(C)(C)O2 (stereo unspecified) | 5.9 | 10 | 1 | – |
| Cc1c(C)c2c(c(NC(=O)/C=C/c3ccc(O)c(O)c3)c1O)CCC(C)(C)O2 | 4.28 | 5 | 1.23 | – |
| O=C(O)/C=C/c1ccc(O)c(O)c1 [CAFFEIC ACID] | 1.2 | – | – | Not Active |
| Cc1c(C)c2c(c(C)c1O)CCC(C)(C(=O)NCCN1CCN(C(=O)/C=C/c3ccc(O)c(O)c3)CC1)O2 (stereo unspecified) | 6.24 | 20 | 6.35 | – |
| COc1ccc(/C=C/C(=O)N2CCN(C(=O)C3(C)CCc4c(C)c(O)c(C)c(C)c4O3)CC2)cc1OC (stereo unspecified) | 1.26 | – | 0.65 | Not Active |
| COc1c(C)c(C)c2c(c1CCc1ccc(O)c(O)c1)CCC(C)(C)O2 | 1.6 | 10 | 1.17 | – |
| Cc1c(C)c2c(c(C)c1O)CCC(C)(C(=O)NCCNC(=O)/C=C/c1ccc(O)c(O)c1)O2 (stereo unspecified) | 6.5 | 75 | 7.36 | – |
| Cc1c(C)c2c(c(C)c1O)CCC(C)(CNC(=O)/C=C/c1ccc(O)c(O)c1)O2 (stereo unspecified) | 6.53 | 25 | 1.14 | – |
| COc1ccc(/C=C/c2c3c(c(C)c(C)c2OC)OC(C)(C)CC3)cc1OC | – | – | > 10 | – |
| Cc1c(C)c2c(c(CCc3ccc(O)c(O)c3)c1O)CCC(C)(C)O2 | 3.74 | 5 | 0.93 | – |
| O=c1c(O)c(-c2ccc(O)c(O)c2)oc2cc(O)cc(O)c12 [QUERCETIN] | 4.3 | 5 | 2.98 | – |
| Cc1c(C)c2c(c(C)c1O)CCC(C)(C(=O)NCCNCCNC(=O)/C=C/c1ccc(O)c(O)c1)O2 (stereo unspecified) | 6.33 | 50 | > 10 | – |
| Cc1c(C)c2c(c(C)c1O)CCC(C)(C(=O)O)O2 (stereo unspecified) [TROLOX] | 1 | – | – | Not Active |
| COc1c(C)c(C)c2c(c1C)CCC(C)(C(=O)N1CCN(C(=O)/C=C/c3ccc(O)c(O)c3)CC1)O2 (stereo unspecified) | 6.12 | 50 | 2.11 | – |
| COc1ccc(C#Cc2c(O)c(C)c(C)c3c2CCC(C)(C)O3)cc1OC | – | – | > 10 | – |
| Cc1c(C)c2c(c(C)c1O)CCC(C)(C(=O)N1CCN(C(=O)/C=C/c3ccc(O)c(O)c3)CC1)O2 (stereo unspecified) | 6.55 | 50 | 1.48 | – |
| COc1ccc(CCc2c3c(c(C)c(C)c2OC)OC(C)(C)CC3)cc1OC | 0.05 | – | 4.59 | Not Active |
| COc1c(C)c(C)c2c(c1NC(=O)/C=C/c1ccc(O)c(O)c1)CCC(C)(C)O2 | 6.53 | 20 | > 10 | – |
